Legend:
[1] = target: Carbapenem-hydrolyzing beta-lactamase KPC (Klebsiella pneumoniae) (UniProt Q9F663); test: Inhibition of Klebsiella pneumoniae KP1084 KPC-3 assessed as biapenem MIC at 4 ug/ml by broth microdilution method
[2] = target: Beta lactamase TEM-1 (Klebsiella pneumoniae) (UniProt Q7B899); test: Inhibition of Klebsiella pneumoniae KP1084 TEM-1 assessed as biapenem MIC at 4 ug/ml by broth microdilution method
Klebsiella pneumoniae [3] = test: Inhibition of Klebsiella pneumoniae KP1087 SHV-11 assessed as biapenem MIC at 4 ug/ml by broth microdilution method
In short: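 CLSI broth microdilution (M07-A9) against clinical K. pneumoniae strain KP1087 (KPC-2, CTX-M-15, SHV-11, TEM-1); carbapenem MIC (μg/mL) read with the inhibitor held at a fixed 4 μg/mL, alongside carbapenem alone.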

Klebsiella pneumoniae [4] = test: Inhibition of Klebsiella pneumoniae KP1004 KPC-2 assessed as meropenem MIC at 4 ug/ml by broth microdilution method
In short: (§1)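 CLSI broth microdilution (M07-A9, 2012) MIC of the carbapenem against clinical serine carbapenemase-producing strain, tested alone and with the inhibitor held at a fixed 4 μg/mL.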

Klebsiella oxytoca [5] = test: Inhibition of Klebsiella oxytoca KX1017 SHV-30 assessed as meropenem MIC at 4 ug/ml by broth microdilution method
[6] = target: Carbapenem-hydrolyzing beta-lactamase KPC (Klebsiella oxytoca) (UniProt Q848S6); test: Inhibition of Klebsiella oxytoca KX1019 KPC-2 assessed as meropenem MIC at 4 ug/ml by broth microdilution method; in short: as §1
Chain of Carbapenem-hydrolyzing beta-lactamase KPC (Klebsiella oxytoca) (Q848S6 whole entry): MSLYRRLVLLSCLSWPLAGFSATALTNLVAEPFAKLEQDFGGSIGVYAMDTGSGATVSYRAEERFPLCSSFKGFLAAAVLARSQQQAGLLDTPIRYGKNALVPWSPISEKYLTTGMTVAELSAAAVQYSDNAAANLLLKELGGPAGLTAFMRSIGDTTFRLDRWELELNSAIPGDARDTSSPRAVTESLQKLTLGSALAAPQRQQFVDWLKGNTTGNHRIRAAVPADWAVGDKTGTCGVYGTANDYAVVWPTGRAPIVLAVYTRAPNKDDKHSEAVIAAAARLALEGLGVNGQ

Klebsiella pneumoniae [7] = test: Inhibition of Klebsiella pneumoniae KP1087 SHV-11 assessed as meropenem MIC at 4 ug/ml by broth microdilution method; in short: as §1
Trypsin = Trypsin (Homo sapiens, UniProt P07477+P07478+P35030); test: Inhibition of trypsin (unknown origin) using N-Bz-R-AMC as substrate preincubated for 10 mins followed by substrate addition measured for 30 mins by spectrophotometric analysis; format: protein assay
In short: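 Trypsin in 50 mM Tris-HCl, pH 8.0, 10 mM CaCl2, 100 mM NaCl. Preincubated 10 min at 37 °C with varied inhibitor. N-Bz-R-AMC (listed at 200 μM) was then added and fluorescence read for 30 min. Rates were vs untreated control; IC50 is the concentration giving 50% inhibition.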

[8] = Inhibition of chymotrypsin (unknown origin) using Suc-AAPF-AMC as substrate preincubated for 10 mins followed by substrate addition measured for 30 mins by spectrophotometric analysis; set-up: species or system Homo sapiens
In short: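 Chymotrypsin, from a commercial source, in 20 mM Tris-HCl, pH 8, 150 mM NaCl, 2.5 mM CaCl2. Incubated 10 min at 37 °C with varied inhibitor concentrations. Suc-AAPF-AMC (listed at 10 μM) was added and the reaction read for 30 min. Rates were relative to untreated; IC50 is the concentration giving 50% inhibition.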

Dipeptidyl peptidase 2 = Dipeptidyl peptidase 2 (Homo sapiens, UniProt Q9UHL4); test: Inhibition of dipeptidyl peptidase 7 (unknown origin) using H-Lys-Pro-AMC as substrate preincubated for 10 mins followed by substrate addition measured for 30 mins by spectrophotometric analysis
In short: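 DPP7 (commercial) in 50 mM Na-acetate, pH 5.8. Preincubated 10 min at 37 °C with inhibitor at several concentrations, then H-Lys-Pro-AMC (listed at 100 μM) added and fluorescence monitored for 30 min. Activity was relative to a no-treatment control; IC50 is the concentration giving half inhibition.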

[9] = Volume of distribution in rat at 100 mg/kg, iv administered as 0.5 hrs infusion by HPLC-MS method; format: ADME, organism-based; conditions: in vivo
[10] = Volume of distribution in rat at 1000 mg/kg, iv administered as 0.5 hrs infusion by HPLC-MS method; format: ADME, organism-based; conditions: in vivo
Klebsiella pneumoniae [11] = test: In vivo inhibition of KPC in Klebsiella pneumoniae KP1074 in Swiss webster neutropenic mouse lung infection model assessed as biapenem deltalog10CFU in lung at 50 mg/kg, ip administered every 2 hrs starting at 2 hrs postinfection measured after 24 hrs; format: functional
[12] = AUC in human at 1 g administered as 3 hrs of infusion; format: ADME, organism-based; conditions: in vivo, iv
Enterobacter cloacae = test: Inhibition of Enterobacter cloacae ECL1003 SHV assessed as cefepime MIC at 4 ug/ml by broth microdilution method
In short: (§2)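 CLSI broth microdilution (M07-A9) against clinical strains expressing serine β-lactamases.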

Klebsiella pneumoniae [13] = test: Inhibition of Klebsiella pneumoniae KP1009 CTX-M-15 assessed as cefepime MIC at 4 ug/ml by broth microdilution method
Klebsiella aerogenes = test: Inhibition of Enterobacter aerogenes EA1028 OXA-30 assessed as cefepime MIC at 4 ug/ml by broth microdilution method; in short: as §2
[14] = target: T1, Beta-lactamase SHV-1 (Klebsiella pneumoniae) (UniProt P0AD64); test: Inhibition of Klebsiella pneumoniae KP1083 SHV-1 assessed as biapenem MIC at 4 ug/ml by broth microdilution method; in short: as §1
T1 sequence (whole entry): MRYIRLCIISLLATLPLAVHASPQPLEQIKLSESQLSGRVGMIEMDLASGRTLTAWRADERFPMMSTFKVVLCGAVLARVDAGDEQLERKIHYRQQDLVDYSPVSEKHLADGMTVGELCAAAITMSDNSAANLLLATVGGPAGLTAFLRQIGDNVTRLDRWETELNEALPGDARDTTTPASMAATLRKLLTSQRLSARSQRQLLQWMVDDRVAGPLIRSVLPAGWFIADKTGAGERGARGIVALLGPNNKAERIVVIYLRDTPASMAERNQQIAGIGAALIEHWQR

Klebsiella pneumoniae [15] = test: Inhibition of Klebsiella pneumoniae KP1088 SHV-11 assessed as biapenem MIC at 4 ug/ml by broth microdilution method
In short: (§3)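 CLSI broth microdilution (M07-A9, 2012) against the clinical K. pneumoniae isolate. Carbapenem MICs were read alone and with 9f held at a fixed 4 μg/mL.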

Klebsiella pneumoniae [16] = test: Inhibition of Klebsiella pneumoniae KP1088 SHV-11 assessed as meropenem MIC at 4 ug/ml by broth microdilution method; in short: as §3
[17] = target: Beta lactamase TEM-1 (Klebsiella pneumoniae) (UniProt Q7B899); test: Inhibition of Klebsiella pneumoniae KP1087 TEM-1 assessed as ertapenem MIC at 4 ug/ml by broth microdilution method; in short: as §1
[18] = target: Carbapenem-hydrolyzing beta-lactamase KPC (Klebsiella oxytoca) (UniProt Q848S6); test: Inhibition of Klebsiella oxytoca KX1019 KPC-2 assessed as ertapenem MIC at 4 ug/ml by broth microdilution method
Klebsiella pneumoniae [19] = test: Inhibition of Klebsiella pneumoniae KP1008 KPC-2 assessed as imipenem MIC at 4 ug/ml by broth microdilution method; in short: as §1
[20] = target: Beta lactamase TEM-1 (Klebsiella pneumoniae) (UniProt Q7B899); test: Inhibition of Klebsiella pneumoniae KP1083 TEM-1 assessed as imipenem MIC at 4 ug/ml by broth microdilution method
Klebsiella pneumoniae [21] = test: Inhibition of Klebsiella pneumoniae KP1088 SHV-11 assessed as imipenem MIC at 4 ug/ml by broth microdilution method; in short: as §3
Klebsiella oxytoca [22] = test: Inhibition of Klebsiella oxytoca KX1017 OXA-2 assessed as ertapenem MIC at 4 ug/ml by broth microdilution method
[23] = target: Carbapenem-hydrolyzing beta-lactamase KPC (Klebsiella oxytoca) (UniProt Q848S6); test: Inhibition of Klebsiella oxytoca KX1017 KPC-2 assessed as imipenem MIC at 4 ug/ml by broth microdilution method

Chain of Beta lactamase TEM-1 (Klebsiella pneumoniae) (Q7B899 as listed by the source): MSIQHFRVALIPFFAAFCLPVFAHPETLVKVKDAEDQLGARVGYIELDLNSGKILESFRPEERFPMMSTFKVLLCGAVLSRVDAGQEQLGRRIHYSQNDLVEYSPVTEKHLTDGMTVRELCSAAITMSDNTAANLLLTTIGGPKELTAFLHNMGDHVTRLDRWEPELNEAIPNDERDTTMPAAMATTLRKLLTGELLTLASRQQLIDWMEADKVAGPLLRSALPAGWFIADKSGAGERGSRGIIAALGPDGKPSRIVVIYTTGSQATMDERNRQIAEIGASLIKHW
Chain of Carbapenem-hydrolyzing beta-lactamase KPC (Klebsiella pneumoniae) (Q9F663 whole entry): as the sequence (Q848S6 whole entry) above

O=C(O)C[C@@H]1CC[C@H](NC(=O)Cc2cccs2)B(O)O1 [VABORBACTAM]
MIC [1]: 0.25 µg/mL | MIC [2]: 0.25 µg/mL | MIC (Klebsiella pneumoniae [3]): 0.25 µg/mL | MIC (Klebsiella pneumoniae [4]): ≤ 0.06 µg/mL | MIC (Klebsiella oxytoca [5]): < 0.06 µg/mL | MIC [6]: < 0.06 µg/mL | MIC (Klebsiella pneumoniae [7]): 1 µg/mL | IC50 (Trypsin): > 1000 µM | IC50 [8]: > 1000 µM | IC50 (Dipeptidyl peptidase 2): > 1000 µM | Vd [9]: 0.97 L/kg | Vd [10]: 0.55 L/kg | deltalog10CFU (Klebsiella pneumoniae [11]): -2.19 | AUC at 3 h [12]: 100000 ng·h/mL | MIC (Enterobacter cloacae): 8 µg/mL | MIC (Klebsiella pneumoniae [13]): 2 µg/mL | MIC (Klebsiella aerogenes): 0.5 µg/mL | MIC [14]: < 0.06 µg/mL | MIC (Klebsiella pneumoniae [15]): ≤ 0.06 µg/mL | MIC (Klebsiella pneumoniae [16]): ≤ 0.06 µg/mL | MIC [17]: 2 µg/mL | MIC [18]: 0.25 µg/mL | MIC (Klebsiella pneumoniae [19]): ≤ 0.06 µg/mL | MIC [20]: 0.13 µg/mL | MIC (Klebsiella pneumoniae [21]): ≤ 0.06 µg/mL | MIC (Klebsiella oxytoca [22]): 0.25 µg/mL | MIC [23]: 0.13 µg/mL
